Bioassay records as filed in PubChem.
A3G deaminase: blocks human APOBEC3G single-stranded DNA deamination. Q9HC16. recombinant A3G, ssDNA deamination FAM/TAMRA fluorescence. inhibition, % at 20 µM. 330,000 compounds, 0.28% hits. AID 493012;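 active = inhibition of at least 40% at 20 µM, with no more than 30% in the related APOBEC3A deaminase screen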;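 also: plate controls were DMSO wells with A3G for no effect and wells lacking A3G enzyme for full effect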
ARFGAP1 inhibitor: inhibitors of rat ARFGAP1 | Arfgap1-stimulated ARF1 GTP hydrolysis, GDP FP detection | inhibition, % at 16.5 µM | 360,000 compounds, 0.26% hits;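 active = inhibition above a per-plate limit, mean inhibition of low control wells plus 3 SD, cut at about 25% in these data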;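 also: 0% = DMSO wells with enzyme and 100% = wells lacking Arfgap1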
Target sequence (Q62848 1-136 limits assumed): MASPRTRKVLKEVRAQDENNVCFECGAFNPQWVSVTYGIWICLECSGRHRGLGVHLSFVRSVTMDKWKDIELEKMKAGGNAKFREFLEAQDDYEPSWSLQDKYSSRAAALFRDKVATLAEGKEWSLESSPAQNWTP
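Material – truncated rat Arfgap1 GAP domain · Buffer or medium – HEPES-based buffer, pH 7.5 · Reagent – human ARF1(Δ1-17)-GTP substrate · Dosing – 16.5 µM single point, 1.26% DMSO · Schedule – GTP hydrolysis reaction 2 h at 25 °C · Technique – GDP detection by fluorescence polarization · Benchmarks – No-Arfgap1 wells (100%) versus DMSO full-reaction wells (0%) · Repeats – single replicate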
Mot1-301 SUMO: inhibitors of SUMOylation pathway: yeast Mot1-301 growth rescue; 320,000 compounds, 1% hits; growth rescue, % at 18.8 µM; AID 2716; S. cerevisiae Mot1-301 growth rescue, ATP luminescence, 38.5C; percent above DMSO median, 100 means doubled;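 active = every valid replicate shows activation above 250% relative to neutral control wells; inactive = the rest, any valid replicate at or below 250%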;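 also: OY570 slx delta 5 strain wells were the positive control but not used for scaling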
Statin myotox sup: protects C2C12 myotubes from simvastatin toxicity; ATP luminescence, 48 h; scaled: DMSO 0, geranylgeraniol control 100; AID 602340; rescue of ATP level, % at 7.49 µM; 330,000 compounds, 0.78% hits;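 active = mean ATP rescue above about 67%, or every replicate alone reaching that limit, limit read from the data, passing the limit was not always enough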;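 also: myotubes were challenged with 10 µM simvastatin during compound exposure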
APOBEC3A inh: human APOBEC3A DNA deaminase inhibition; recombinant A3A, FAM/TAMRA ssDNA deamination fluorescence; inhibition, % at 20 µM; 330,000 compounds, 0.41% hits;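 active = at least 40% inhibition at 20 µM here, with at most 30% in a related deaminase screen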;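 also: plate controls were A3A with DMSO for no effect and wells lacking A3A enzyme for full effect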
ASAP1 GAP inh: ASAP1 ArfGAP inhibition | Q9ULH1 | ASAP1-stimulated ARF1 GTP hydrolysis, GDP FP detection | inhibition, % at 16.5 µM | 360,000 compounds, 0.19% hits | AID 624377; in the data active = inhibition above about 25%;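 also: 0% = vehicle with enzyme and substrate and 100% = no enzyme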
Target sequence (Q9ULH1 325-724 limits assumed): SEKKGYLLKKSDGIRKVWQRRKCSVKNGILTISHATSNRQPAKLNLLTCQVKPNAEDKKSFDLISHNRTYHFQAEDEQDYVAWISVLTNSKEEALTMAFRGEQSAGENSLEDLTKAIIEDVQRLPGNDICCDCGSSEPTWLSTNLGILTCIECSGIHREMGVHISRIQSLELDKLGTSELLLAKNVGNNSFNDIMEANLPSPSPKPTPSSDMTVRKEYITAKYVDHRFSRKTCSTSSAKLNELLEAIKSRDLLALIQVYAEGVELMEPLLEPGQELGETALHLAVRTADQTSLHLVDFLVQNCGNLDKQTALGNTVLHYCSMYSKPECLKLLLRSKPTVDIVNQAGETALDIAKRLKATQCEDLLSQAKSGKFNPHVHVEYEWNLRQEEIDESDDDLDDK
* = called active by the depositor; / = not tested or not shown; + = active, no number. Hits are enriched below; roughly 2.1% of the tested compounds scored in any of these assays.

SMILES	A3G deaminase	ARFGAP1 inhibitor	Mot1-301 SUMO	Statin myotox sup	APOBEC3A inh	ASAP1 GAP inh
O=C(N/N=C/c1ccc2c(c1)OCO2)c1ccc2c(c1)OCO2	-7	16	8	3	-1	4
C[C@@H]1CN([C@H](C)CO)C(=O)c2cccc(NC(=O)c3ccc(-c4nccs4)cc3)c2O[C@H]1CN(C)S(=O)(=O)c1ccc(F)cc1	/	/	/	-7	/	/
C[C@@H]1CN([C@H](C)CO)C(=O)c2cc(C#CCN(C)C)cnc2O[C@@H]1CN(C)C(=O)c1ccc2c(c1)OCO2	/	/	/	-11	/	/
CCS(=O)(=O)NCC[C@H]1CC[C@H](NC(=O)C2CCC2)[C@H](CO)O1	/	/	/	5	/	/
CCS(=O)(=O)c1ncc(Cl)c(C(=O)Nc2ccccc2OC)n1	-1	9	16	144*	0	-15
CO[C@@H]1CN(C)C(=O)c2ccc(NC(C)=O)cc2OC[C@@H](C)N(Cc2cc(-c3ccccc3)on2)C[C@H]1C	/	/	/	-18	/	/
CCc1nnc(SCC(=O)Nc2ccc(C(C)=O)cc2)nc1CC	-1	5	8	113*	-1	-17
C[C@@H]1CN([C@H](C)CO)C(=O)c2cc(NC(=O)Cc3ccccc3)ccc2O[C@@H]1CN(C)Cc1ccc(Oc2ccccc2)cc1	/	/	/	-4	/	/
CC(CCc1ccccc1)NC(=O)CN1CCN(Cc2ccc(Cl)cc2)C1=O (stereo not given)	-9	13	5	67*	-1	-3
COc1cc(OC)cc(-c2nnc(SCC(=O)N3CCCc4ccccc43)o2)c1	-2	-12	-18	108*	-4	0
C[C@@H]1CN([C@@H](C)CO)S(=O)(=O)c2ccc(C#Cc3ccc(F)cc3)cc2O[C@@H]1CN(C)C(=O)NC1CCCC1	/	/	/	31	/	/
CCOc1ccc(C(=O)C(CN2CCOCC2)c2ccccc2)cc1 (stereo not given)	/	-15	287*	92*	/	-2
COc1ccc(C(=O)CCc2nc3ccccc3s2)cc1	-4	7	355*	/	-3	7
O=C(c1ccccc1CCc1ccccc1)N1CCOCC1	2	0	5	114*	0	3
CC1(C)CC(=O)/C(=N/Nc2ccc(Cl)cc2)CO1	-2	-1	275*	-2	3	4
Cc1ccc(O)c(N)c1	-6	/	-12	-2	-3	/
CCOc1ccc(S(=O)(=O)N2CCN(Cc3ccc4c(c3)OCO4)CC2)cc1Cl	-3	-1	386*	22	11	7
Cc1ccc(CNc2ccc(CNc3ncn[nH]3)cc2)cc1	0	17	78	-23	0	16
CCOC(=O)c1ccc2c(c1)[nH]c(=S)n2CC	-6	10	9	3	-3	-1
O=c1[nH]c2cc(Br)cnc2nc1/C=C(\O)c1ccc(F)cc1	-24	0	338*	-35	-16	-6
CO[C@H]1CN(C)C(=O)c2cc(NS(=O)(=O)c3cn(C)cn3)ccc2OC[C@H](C)N(C)C[C@@H]1C	/	/	/	3	/	/
CO[C@H]1CN(C)C(=O)c2ccc(NS(C)(=O)=O)cc2OC[C@@H](C)N(CCC(F)(F)F)C[C@@H]1C	/	/	/	-9	/	/
O=C(C[C@@H]1CC[C@H]2[C@@H](COC[C@@H](O)CN2C(=O)Nc2ccccc2)O1)NC1Cc2ccccc2C1	/	/	/	-3	/	/
Cc1ccc(CN2CCN(/N=C/c3ccc(C(F)(F)F)cc3)CC2)c(C)c1	-2	4	326*	1	-4	2
O=C(CSc1nccn1-c1ncc(C(F)(F)F)cc1Cl)c1ccc(Cl)cc1	-3	-3	4	95*	-4	-8
SMILES	A3G deaminase	ARFGAP1 inhibitor	Mot1-301 SUMO	Statin myotox sup	APOBEC3A inh	ASAP1 GAP inh
Cc1ccc(NC(=O)c2cccc(N3C(=O)C4C5CCC(C5)C4C3=O)c2)c(C)c1 (stereo not given)	-7	3	+	/	-1	-3
CCC(=O)N1C[C@@H](O)COC[C@@H]2O[C@H](CC(=O)N3CCCCC3)CC[C@H]21	/	/	/	-6	/	/
CCOc1ccc2nc(N3CCC(C(=O)NC4CCCCC4)CC3)sc2c1	-5	0	344*	13	-3	3
O=C(c1ccccc1)N1CC[C@@H]2[C@@H](CO)Nc3ccc(-c4ccccc4F)cc3[C@@H]21	/	/	/	16	/	/
O=C(C1CC1)N1CCC(C(O)(c2ccccc2)c2ccccc2)CC1	4	-1	-11	85*	-4	9
Cc1ccc(NC(=O)CC2COc3ccccc3O2)cc1 (stereo not given)	-2	0	/	113*	-1	5
O=C(Cn1cnc2ccccc2c1=O)N1CCc2ccccc2C1	1	7	498*	/	1	22
COc1ccc(CNC(=O)C2CCCN(S(=O)(=O)c3ccc4c(c3)CCCN4C(C)=O)C2)cc1 (stereo not given)	-1	10	-12	120*	-3	-15
COc1ccc(NC(=O)Nc2ccc3c(c2)CC(=O)N([C@@H](C)CO)C[C@@H](C)[C@H](CN(C)C(=O)Nc2cccc4ccccc24)O3)cc1	/	/	/	78*	/	/
COCC(=O)N1C[C@@H]2[C@H](c3ccccc31)[C@H](CO)N2C(=O)NC(C)C	/	/	/	20	/	/
O=C(NC[C@@H]1[C@@H](c2ccccc2)[C@@H](CO)N1C(=O)C1CCC1)NC1CCCC1	/	/	/	0	/	/
O=S(=O)(NC1CC2CCC1C2)c1ccc(Br)s1 (stereo not given)	-8	-9	450*	/	-5	-3
O=C1C(SC(F)(F)C(F)F)=C(C(F)(F)F)OC2C3C=CC(C3)C12 (stereo not given)	2	-3	-10	107*	4	-4
O=C(Nc1nc2c(s1)CCCC2)c1ccc(S(=O)(=O)N2CCCc3ccccc32)cc1	-1	4	-12	/	1	4
Cc1ccccc1N(CC(=O)NC1CCCC1)C(=O)CS(=O)CC(=O)Nc1ccc2c(c1)OCO2 (stereo not given)	1	-2	9	127*	1	-2
O=S(=O)(c1ccc(C2CCCCC2)cc1)N1CCN(c2ncccn2)CC1	0	-3	-7	-14	-2	-2
O=C(N/C(=C\c1cccs1)C(=O)N1CCCCCC1)c1ccccc1	-4	-1	312*	13	-2	7
C[C@@H]1CN([C@H](C)CO)C(=O)c2cccc(NC(=O)c3nc4ccccc4s3)c2O[C@@H]1CN(C)Cc1ccccc1	/	/	/	23	/	/
Cc1ccc(C(=O)c2sc3c(c2N)c(=O)[nH]c(=O)n3CCc2ccccc2)cc1	-8	3	12	/	-1	1
O=S(=O)(N[C@H]1CC[C@H](CCn2cc(C3(O)CCCC3)nn2)O[C@@H]1CO)c1ccc(Cl)cc1	/	/	/	4	/	/
CO[C@H]1CN(C)C(=O)c2cc(NC(=O)Nc3ccccc3)ccc2OC[C@H](C)N(C(=O)CN(C)C)C[C@@H]1C	/	/	/	-21	/	/
C[C@H](CO)N1C[C@H](C)[C@H](CN(C)S(=O)(=O)c2cccs2)OCCCC[C@H](C)Oc2ccc(N(C)C)cc2C1=O	/	/	/	43	/	/
